ChEMBL document CHEMBL1158335, “Synthesis and evaluation of some new benzimidazole derivatives as potential antimicrobial agents” (2009)
≈ marks a conversion by molar mass, not a printed value. Calls of active or inactive are those of the source. No cut-off for these calls is given here.

Key:
Escherichia coli [1] = assay: Antibacterial activity against Escherichia coli ATCC 25922 after 24 hrs; type: functional
Bacillus subtilis [2] = assay: Antibacterial activity against Bacillus subtilis MTCC 121 at 200 ug/ml after 24 hrs; type: functional, organism-based
Outline: (§1)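 Organisms grown overnight at 37 °C in buffered glucose broth. A loopful (5 mm diameter) was added to buffered glucose broth containing the test compound and incubated at 37 °C for 24 h. Growth was scored against the untreated control as total inhibition, poor, medium or confluent growth.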

Bacillus subtilis [3] = assay: Antibacterial activity against Bacillus subtilis MTCC 121 after 24 hrs; type: functional
Escherichia coli [4] = assay: Antibacterial activity against Escherichia coli ATCC 25922 at 10 ug/ml after 24 hrs; type: functional, organism-based; outline: as §1
Escherichia coli [5] = assay: Antibacterial activity against Escherichia coli ATCC 25922 at 500 ug/ml after 24 hrs; type: functional, organism-based; outline: as §1
Aspergillus flavus = assay: Antifungal activity against Aspergillus flavus AIIMS isolate at 30 ug/ml by cup-plate agar diffusion method; type: functional; conditions: for zone of inhibition at 30 µg/mL: read-out: DIZ
Outline: (§2)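 Cup-plate agar diffusion assay against the fungal strains, with amphotericin B as the reference standard.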

Aspergillus niger = assay: Antifungal activity against Aspergillus niger AIIMS isolate at 30 ug/ml by cup-plate agar diffusion method; type: functional; conditions: for zone of inhibition at 30 µg/mL: read-out: DIZ; outline: as §2
Bacillus subtilis [6] = assay: Antibacterial activity against Bacillus subtilis MTCC 121 at 10 ug/ml after 24 hrs; type: functional, organism-based; outline: as §1
Candida albicans = assay: Antifungal activity against Candida albicans MTCC 1637 at 30 ug/ml by cup-plate agar diffusion method; type: functional; conditions: for zone of inhibition at 30 µg/mL: read-out: DIZ; outline: as §2
Bacillus subtilis [7] = assay: Antibacterial activity against Bacillus subtilis MTCC 121 at 1 ug/ml after 24 hrs; type: functional, organism-based; outline: as §1
Escherichia coli [8] = assay: Antibacterial activity against Escherichia coli ATCC 25922 at 1 ug/ml after 24 hrs; type: functional, organism-based; outline: as §1
Bacillus subtilis [9] = assay: Antibacterial activity against Bacillus subtilis MTCC 121 at 500 ug/ml after 24 hrs; type: functional, organism-based; outline: as §1
Escherichia coli [10] = assay: Antibacterial activity against Escherichia coli ATCC 25922 at 100 ug/ml after 24 hrs; type: functional, organism-based; outline: as §1
Escherichia coli [11] = assay: Antibacterial activity against Escherichia coli ATCC 25922 at 200 ug/ml after 24 hrs; type: functional, organism-based; outline: as §1
Bacillus subtilis [12] = assay: Antibacterial activity against Bacillus subtilis MTCC 121 at 100 ug/ml after 24 hrs; type: functional, organism-based; outline: as §1

MIC (Escherichia coli [1]; ATCC 25922, 24 h) | MIC (Bacillus subtilis [3]; MTCC 121, 24 h) | SMILES | inhibition (Bacillus subtilis [2]) | inhibition (Escherichia coli [4]) | inhibition (Escherichia coli [5]) | zone of inhibition at 30 µg/mL (Aspergillus flavus) | zone of inhibition at 30 µg/mL (Aspergillus niger) | inhibition (Bacillus subtilis [6]) | zone of inhibition at 30 µg/mL (Candida albicans) | inhibition (Bacillus subtilis [7]) | inhibition (Escherichia coli [8]) | inhibition (Bacillus subtilis [9]) | inhibition (Escherichia coli [10]) | diameter of the inhibition zone (DIZ) (Aspergillus flavus) | diameter of the inhibition zone (DIZ) (Aspergillus niger) | inhibition (Escherichia coli [11]) | diameter of the inhibition zone (DIZ) (Candida albicans) | inhibition (Bacillus subtilis [12]) | other results
500 µg/mL (≈ 1220 µM) | 200 µg/mL (≈ 488 µM) | Cc1nc2ccccc2n1Cc1nnc(N2C(=O)C(Cl)C2c2ccccc2)s1 (configuration not stated) | Active | inactive | Active | 16 mm | 10 mm | inactive | 16 mm | inactive | inactive | Active |  |  |  |  |  |  | 
100 µg/mL (≈ 225 µM) | 200 µg/mL (≈ 450 µM) | Cc1nc2ccccc2n1Cc1nnc(N2C(=O)C(Cl)C2c2ccccc2Cl)s1 (configuration not stated) | Active |  | Active |  |  | inactive |  | inactive | inactive | Active | Active | inactive | inactive | Active | inactive |  | 
500 µg/mL (≈ 1180 µM) | 500 µg/mL (≈ 1180 µM) | Cc1ccc(C2C(Cl)C(=O)N2c2nnc(Cn3c(C)nc4ccccc43)s2)cc1 (configuration not stated) |  |  | Active | 16 mm | 10 mm | inactive | < 10 mm | inactive | inactive | Active |  |  |  |  |  |  | 
100 µg/mL (≈ 236 µM) | 100 µg/mL (≈ 236 µM) | Cc1ccccc1C1C(Cl)C(=O)N1c1nnc(Cn2c(C)nc3ccccc32)s1 (configuration not stated) | Active |  | Active | < 10 mm | 16 mm |  | 10 mm | inactive | inactive | Active | Active |  |  | Active |  | Active | 
200 µg/mL (≈ 600 µM) | 100 µg/mL (≈ 300 µM) | Cc1nc2ccccc2n1Cc1nnc(/N=C/c2ccccc2)s1 | Active |  | Active | 22 mm | 22 mm |  | 16 mm | inactive | inactive | Active |  |  |  | Active |  | Active | 
 |  | Cc1cccc(C2C(Cl)C(=O)N2c2nnc(Cn3c(C)nc4ccccc43)s2)c1 (configuration not stated) | inactive | inactive | inactive |  |  | inactive |  | inactive | inactive |  | inactive | inactive | inactive | inactive | inactive | inactive | MIC (Escherichia coli [1]): inactive; MIC (Bacillus subtilis [3]): inactive; Activity (Bacillus subtilis [9]): inactive
500 µg/mL (≈ 1170 µM) | 200 µg/mL (≈ 470 µM) | Cc1nc2ccccc2n1Cc1nnc(N2C(=O)C(Cl)C2c2ccc(O)cc2)s1 (configuration not stated) | Active | inactive | Active | 16 mm | 16 mm |  | 16 mm |  | inactive | Active |  |  |  |  |  |  | 
200 µg/mL (≈ 572 µM) | 200 µg/mL (≈ 572 µM) | Cc1nc2ccccc2n1Cc1nnc(/N=C/c2ccc(O)cc2)s1 | Active |  | Active | 16 mm | 16 mm |  | 16 mm | inactive | inactive | Active |  |  |  | Active |  |  | 
500 µg/mL (≈ 1170 µM) | 200 µg/mL (≈ 470 µM) | Cc1nc2ccccc2n1Cc1nnc(N2C(=O)C(Cl)C2c2cccc(O)c2)s1 (configuration not stated) | Active |  | Active |  |  |  |  | inactive | inactive | Active |  | inactive | inactive |  | inactive |  | 
100 µg/mL (≈ 272 µM) | 100 µg/mL (≈ 272 µM) | Cc1nc2ccccc2n1Cc1nnc(/N=C/c2ccccc2Cl)s1 | Active |  | Active |  |  |  |  | inactive | inactive | Active | Active | inactive | inactive | Active | inactive | Active | 
 |  | C[C@@H]1[C@H](O)[C@@H](C)/C=C/C=C/C=C/C=C/C=C/C=C/C=C/[C@H](O[C@@H]2O[C@H](C)[C@@H](O)[C@H](N)[C@@H]2O)C[C@@H]2O[C@](O)(C[C@@H](O)C[C@@H](O)[C@H](O)CC[C@@H](O)C[C@@H](O)CC(=O)O[C@H]1C)C[C@H](O)[C@H]2C(=O)O [AMPHOTERICIN B] |  |  |  | 22 mm | 22 mm |  | 22 mm |  |  |  |  |  |  |  |  |  | 
200 µg/mL (≈ 550 µM) | 100 µg/mL (≈ 275 µM) | COc1ccc(/C=N/c2nnc(Cn3c(C)nc4ccccc43)s2)cc1 | Active | inactive | Active | 16 mm | 16 mm |  | 10 mm | inactive | inactive | Active |  |  |  | Active |  | Active | 
200 µg/mL (≈ 470 µM) | 100 µg/mL (≈ 235 µM) | Cc1nc2ccccc2n1Cc1nnc(N2C(=O)C(Cl)C2c2ccccc2O)s1 (configuration not stated) | Active |  | Active | 10 mm | 16 mm |  | 10 mm |  | inactive | Active |  |  |  | Active |  | Active | 
200 µg/mL (≈ 574 µM) | 100 µg/mL (≈ 287 µM) | Cc1nc2ccccc2n1Cc1nnc(/N=C/c2ccc(N)cc2)s1 | Active |  | Active | 10 mm | 22 mm |  | 16 mm | inactive | inactive | Active |  |  |  | Active |  | Active | 
500 µg/mL (≈ 1210 µM) | 500 µg/mL (≈ 1210 µM) | Cc1nc2ccccc2n1Cc1nnc(/N=C/c2ccc(Br)cc2)s1 |  | inactive | Active |  |  | inactive |  | inactive | inactive | Active |  | inactive | inactive |  | inactive |  | 
100 µg/mL (≈ 288 µM) | 200 µg/mL (≈ 576 µM) | Cc1ccccc1/C=N/c1nnc(Cn2c(C)nc3ccccc32)s1 | Active |  | Active | < 10 mm | 10 mm | inactive | 10 mm | inactive | inactive | Active | Active |  |  | Active |  |  | 
200 µg/mL (≈ 455 µM) | 200 µg/mL (≈ 455 µM) | COc1ccc(C2C(Cl)C(=O)N2c2nnc(Cn3c(C)nc4ccccc43)s2)cc1 (configuration not stated) | Active |  | Active | < 10 mm | < 10 mm |  | 10 mm | inactive | inactive | Active |  |  |  | Active |  |  | 
10 µg/mL (≈ 28.6 µM) | 10 µg/mL (≈ 28.6 µM) | CC1(C)S[C@@H]2[C@H](NC(=O)[C@H](N)c3ccccc3)C(=O)N2[C@H]1C(=O)O [AMPICILLIN] | Active | Active | Active |  |  | Active |  |  |  | Active | Active |  |  | Active |  | Active | 
200 µg/mL (≈ 572 µM) | 100 µg/mL (≈ 286 µM) | Cc1nc2ccccc2n1Cc1nnc(/N=C/c2ccccc2O)s1 | Active | inactive | Active |  |  |  |  | inactive | inactive | Active |  | inactive | inactive | Active | inactive | Active | 
200 µg/mL (≈ 471 µM) | 100 µg/mL (≈ 235 µM) | Cc1nc2ccccc2n1Cc1nnc(N2C(=O)C(Cl)C2c2ccc(N)cc2)s1 (configuration not stated) | Active |  | Active | 10 mm | 10 mm |  | 16 mm |  | inactive | Active |  |  |  | Active |  | Active | 
